Most compounds without a hit are left out; they make up all but 3.4% or so of the library.
MEKK3 PB1 HTS: modulators (inhibitors or enhancers) of MEK5 binding to human MEKK3 PB1 domain; Q99759; binding response (% of control), % at 10 µM; hit rate 1.4% among 290,000; bead-based flow cytometry, Alexa488-MEK5 binding to MEKK3; actives lie on both sides; 0 = blocked by unlabeled MEK5, 100 = vehicle;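 active means binding response more than 3 SD above or below the average of its plate-row segment, actives on both sides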;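 further: Alexa488 bead fluorescence after subtracting the streptavidin-only scavenger bead signal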
Target sequence (Q99759 whole entry, looked up, the tested form may be a part): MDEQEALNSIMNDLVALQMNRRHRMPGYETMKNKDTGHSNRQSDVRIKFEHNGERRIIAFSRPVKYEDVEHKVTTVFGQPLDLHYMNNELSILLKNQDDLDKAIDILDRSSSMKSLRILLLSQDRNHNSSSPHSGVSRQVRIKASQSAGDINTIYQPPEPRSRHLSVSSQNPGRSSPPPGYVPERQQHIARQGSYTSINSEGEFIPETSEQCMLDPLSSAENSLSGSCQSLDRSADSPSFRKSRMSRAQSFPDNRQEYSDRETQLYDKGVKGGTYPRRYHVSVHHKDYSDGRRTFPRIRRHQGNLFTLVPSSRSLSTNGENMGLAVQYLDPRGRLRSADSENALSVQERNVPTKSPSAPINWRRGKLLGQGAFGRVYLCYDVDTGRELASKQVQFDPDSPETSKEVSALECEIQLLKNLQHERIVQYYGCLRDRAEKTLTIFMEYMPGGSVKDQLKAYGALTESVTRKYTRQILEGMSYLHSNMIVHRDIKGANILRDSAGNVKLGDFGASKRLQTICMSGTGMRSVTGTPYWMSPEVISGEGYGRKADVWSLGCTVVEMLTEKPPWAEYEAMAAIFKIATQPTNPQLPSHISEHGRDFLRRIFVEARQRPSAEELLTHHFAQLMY
MEKK2 WT-MEK5: raises or lowers MEK5 binding to wildtype human MEKK2 PB1 domain; bead flow cytometry, Alexa488-MEK5 binding to MEKK2 WT; actives lie on both sides; binding response (% of control), % at 10 µM; hit rate 1.1% among 290,000; AID 1531; in the data active means binding response below about 67% or above about 130%
VIM-2 inhibitor: blocks Pseudomonas aeruginosa VIM-2 metallo-beta-lactamase; purified VIM-2, nitrocefin hydrolysis, epi-absorbance fluorescence; inhibition, % at 5.6 µM; hit rate 0.89% among 290,000; AID 1527;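 active means inhibition above the mean of all tested compounds plus 3 SD, cutoff set per screening run, cut at about 7.5% in these data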;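 further: red hydrolysis product quenches plate fluorescence so inhibitors raise well fluorescence; 0% = enzyme with DMSO and 100% = DMSO without enzyme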
MEKK2 mut-MEK5: signal of MEK5 binding to mutant human MEKK2 PB1 domain | percent response, % at 10 µM | bead flow cytometry, Alexa488-MEK5 binding to MEKK2 mutant | hit rate 0.35% among 290,000; in the data active means percent response above about 24%, passing the limit was not always enough
IMP-1 inhibitor: blocks Pseudomonas aeruginosa IMP-1 metallo-beta-lactamase; purified IMP-1, nitrocefin hydrolysis, epi-absorbance fluorescence; inhibition, % at 5.6 µM; hit rate 0.45% among 290,000;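 active means inhibition above the mean plus 3 SD of all compounds in the same screening run, cut at about 4.5% in these data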;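 further: 0% = IMP-1 with DMSO and 100% = DMSO wells lacking enzyme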
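System: purified IMP-1; amount: IMP-1 0.2 nM before substrate addition; compound: single dose, 5.6 µM; times: 25 °C, 15 min preincubation, 25 min reaction; signal: Epi-absorbance via hydrolysed-nitrocefin quenching of white-plate fluorescence, 480/530 nm, EDTA stop; benchmarks: DMSO with and without IMP-1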
* marks the source's active call; other numbers are inactive results; nt = no result given.

SMILES | MEKK3 PB1 HTS | MEKK2 WT-MEK5 | VIM-2 inhibitor | MEKK2 mut-MEK5 | IMP-1 inhibitor
CCN(C(=O)Oc1ccccc1)c1ccc(C(O)(C(=O)OC)C(F)(F)F)cc1 (configuration not stated) | 95.0 | 99.0 | -0.9 | -1.0 | -2.4
O=C1NC(=O)C(=Cc2ccc(N3CCOCC3)o2)C(=O)N1 | 107.0 | 100.0 | -3.1 | -2.0 | -7.1
COc1ccc(-n2c(O)c(/C=C/C=Nc3ccccc3)c(=O)[nH]c2=O)cc1 | 101.0 | 96.0 | 4.5 | -2.0 | 9.4*
Cn1c(O)c(/C=C2\C=Nc3ccccc32)c(=O)n(C)c1=O | 106.0 | 105.0 | 0.5 | 6.0 | -3.7
NC(N)=N/N=C/c1cn(-c2ccccc2)nc1-c1cccs1 | 103.0 | 184.0* | -0.6 | 27.0 | -3.3
N#Cc1c(N2CCNCC2)nc(-c2ccco2)c2c1CCCC2 | 103.0 | 110.0 | 8.9* | 10.0 | -2.6
O=c1[nH]c(=S)[nH]c(O)c1/C=C1/C=c2ccccc2=N1 | 105.0 | 103.0 | 0.3 | 3.0 | -1.1
CCC(=O)OC1(c2cccc(C)c2)CC(C)N(C)CC1C (configuration not stated) | 102.0 | 102.0 | 0.7 | 1.0 | -1.5
COc1ccc(CC2(CCc3ccncc3)C(=O)NC(=O)NC2=O)cc1OC | 109.0 | 99.0 | 1.0 | -11.0 | -1.0
CCN1/C(=C\C=C\C2=[N+](CC)c3ccccc3C2(C)C)C(C)(C)c2ccccc21 | nt | nt | 5.4 | nt | 5.5*
CCCOc1ccccc1C1SCC(=O)Nc2c1c(=O)[nH]n2C(C)CCC (configuration not stated) | 85.0 | 87.0 | 8.7* | -9.0 | -2.0
O=c1c2ccccc2nc(-c2cccs2)n1-c1ccccc1 | 102.0 | 100.0 | -4.0 | -1.0 | -1.7
Cc1cc(C=C2C(=O)N(C)C(=S)N(C)C2=O)c(C)n1-c1ccncc1 | 92.0 | 74.0 | -2.9 | -11.0 | 17.9*
CCn1c(O)c(C(=O)CC2NCCc3ccccc32)c(=O)n(CC)c1=S (configuration not stated) | 115.0 | 112.0 | -0.1 | -1.0 | 9.6*
CCN(CC)C(=O)c1ccc(NC(=O)COc2ccc(-c3nn(C)c(=O)c4ccccc34)cc2)cc1 | 94.0 | 91.0 | 9.0* | -7.0 | -1.8
CC[C@H]1CC2CN3CCc4c([nH]c5cc(OC)ccc45)[C@](C(=O)OC)(C2)[C@H]13 | 101.0 | 103.0 | nt | 3.0 | nt
Cc1ccc(CC(=O)N2CCN(Cc3ccccc3)CC2)cc1 | 112.0 | 101.0 | -0.8 | -7.0 | -1.7
COC(=O)C(C)Oc1cc(C)cc2oc(=O)c3c(c12)CCCC3 (configuration not stated) | 103.0 | 104.0 | 9.9* | 5.0 | -1.6
Cn1c(O)c(/C=N/N2CCOCC2)c(=O)n(C)c1=S | 91.0 | 91.0 | -1.2 | -1.0 | -1.1
CCCCCCC[n+]1ccc(-c2cc[n+](CCCCCCC)cc2)cc1 | 97.0 | 105.0 | -0.9 | -2.0 | 5.0*
Nc1ncnc2c1ccn2[C@@H]1O[C@H](CO)[C@@H](O)[C@H]1O | 101.0 | 101.0 | nt | 0.0 | nt
O=C(O)c1cccc2c1NC(C(=O)O)C1CC(Sc3ccccc3[N+](=O)[O-])C(Cl)C21 (configuration not stated) | 103.0 | 95.0 | 2.2 | -1.0 | 5.2*
COc1ccccc1/C=C1\C(=O)NC(=S)N(c2ccccc2)C1=O | 105.0 | 103.0 | -2.1 | 10.0 | -0.3
COC(=O)C(C)Oc1cc(C)cc2oc(=O)c3c(c12)CCC3 (configuration not stated) | 95.0 | 96.0 | 11.4* | 0.0 | -4.5
Cc1nc2cc(-c3cccc(F)c3)nn2c(C)c1CCC(=O)N1CCC2(CC1)OCCO2 | 103.0 | 102.0 | -3.3 | 1.0 | -2.5
SMILES | MEKK3 PB1 HTS | MEKK2 WT-MEK5 | VIM-2 inhibitor | MEKK2 mut-MEK5 | IMP-1 inhibitor
O=C1NC(=O)N(Cc2ccc(F)cc2)C(=O)/C1=C\c1ccc(N2CCCC2)cc1 | 93.0 | 18.0* | 1.4 | 10.0 | -1.7
CCOc1ccc2nc(N=Nc3c(O)[nH]c(=S)[nH]c3=O)sc2c1 | 102.0 | 103.0 | -7.4 | 2.0 | -11.8
O=C1NC(=O)[C@]2(Cc3ccccc3N3CCN(c4ccccc4)CC32)C(=O)N1Cc1ccccc1 (some centres not stated) | 107.0 | 103.0 | -3.3 | 0.0 | -2.9
CC[n+]1c(/C=C/C=C/c2ccc(N(C)C)cc2)sc2ccccc21 | 95.0 | -5.0* | -4.7 | 12.0 | -5.8
CCOc1ccc(C(C)=O)cc1Cn1ccsc1=N | 104.0 | 145.0* | -1.2 | 23.0 | -0.3
C=CCn1c(O)c(C(C)=Nc2ccc(N(CC)CC)cc2)c(=O)[nH]c1=O | 105.0 | 105.0 | -6.1 | 4.0 | -1.8
CCCCc1nc(N2CCNCC2)c(C#N)c2c1CSC(C)(C)C2 | nt | nt | -3.6 | nt | -5.8
COc1ccc(CN2CCN(C(=O)Cc3ccccc3)CC2)c(OC)c1 | 100.0 | 100.0 | -0.5 | -1.0 | 1.4
NC(=S)c1cn(C2OC(CO)C(O)C2O)c2ncnc(N)c12 (configuration not stated) | 106.0 | 94.0 | 0.5 | 4.0 | 12.3*
Cc1ccsc1C(=O)C1CCCN(Cc2c(C)nn(C(C)C)c2C)C1 (configuration not stated) | 92.0 | 93.0 | 2.0 | -4.0 | -0.2
CCCn1cc(CN2CCCC(C(=O)c3cccc(OC)c3)C2)c(C)n1 (configuration not stated) | 105.0 | 104.0 | -1.8 | 6.0 | -2.8
CCC(CC)NCc1c[nH]c2ccccc12 | 96.0 | 88.0 | -3.4 | -8.0 | -2.8
O=C1NC(=S)N(Cc2ccco2)C(=O)/C1=C\c1cccs1 | 89.0 | 90.0 | 1.6 | -52.0 | 5.1*
CCN(CC)CCCNC(=O)c1c(O)c2ccccc2n(Cc2ccccc2)c1=O | 98.0 | 123.0 | 12.1* | 8.0 | -2.7
C=CCN1C(=O)/C(=C/c2cccs2)C(=O)NC1=S | 109.0 | 120.0 | -1.2 | 17.0 | -3.3
Cc1nn(Cc2c(Cl)cccc2Cl)c(Cl)c1C(=O)O | 102.0 | -4.0* | -0.7 | 4.0 | -0.9
Cn1ncc(Cl)c1C(=O)N1CCC2(CC1)OCCO2 | 101.0 | 103.0 | -4.5 | 3.0 | -2.2
COCCCN1CCN(c2nnc3n2-c2sc(Br)cc2C(c2ccccc2Cl)=NC3)CC1 | nt | nt | -3.5 | nt | 8.3*
Cc1nnc2ccc(N3CCN(C)CC3)nn12 | 106.0 | 102.0 | -2.9 | 2.0 | -2.0
CCCOP(=O)(OCCC)C(NC(=O)c1cc(OC)c(OC)c(OC)c1)c1ccccc1 (configuration not stated) | 107.0 | 103.0 | -1.3 | -1.0 | -4.1
CCC(COC(=O)c1cc(OC)c(OC)c(OC)c1)(c1ccccc1)N(C)C (configuration not stated) | 105.0 | 98.0 | -5.5 | 3.0 | 41.0*
Nc1nnc(P(c2ccccc2)c2ccccc2)s1 | 95.0 | 96.0 | -4.5 | -5.0 | -5.2
Cc1cc(OCC(=O)N[C@@H](Cc2ccccc2)C(=O)O)c2c3c(c(=O)oc2c1)CCCC3 | 100.0 | 102.0 | 11.3* | 1.0 | -4.3
Cc1cc(OCc2nn[nH]n2)c2c3c(c(=O)oc2c1)CCC3 | 101.0 | 92.0 | 11.8* | 0.0 | -0.9
